Assay outcomes from PubChem BioAssay.
GPR7 antag – GPR7 receptor antagonists, primary screen, cell-based, fluorescence, single concentration | Neuropeptides B/W receptor type 1 (Homo sapiens), P48145 | GPR7-expressing cells, fluorescence antagonist assay | inhibition, % at 4.4 µM | 290,000 compounds, 1.1% hits | AID 1861, 2009; in the data active = inhibition above about 16%, passing the limit was not always enough;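 also: cells stimulated with the agonist NPW; 0% = agonist with vehicle and 100% = vehicle without agonist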
Target sequence (P48145 whole entry, looked up): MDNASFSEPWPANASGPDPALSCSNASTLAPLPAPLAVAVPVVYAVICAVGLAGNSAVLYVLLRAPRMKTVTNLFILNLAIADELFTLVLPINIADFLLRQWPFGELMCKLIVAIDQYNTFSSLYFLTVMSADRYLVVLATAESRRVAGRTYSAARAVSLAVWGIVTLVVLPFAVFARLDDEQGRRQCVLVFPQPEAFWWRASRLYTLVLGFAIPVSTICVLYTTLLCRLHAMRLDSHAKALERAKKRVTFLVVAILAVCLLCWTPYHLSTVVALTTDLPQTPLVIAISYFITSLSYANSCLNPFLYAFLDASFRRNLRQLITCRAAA
OX1R antag-1 – antagonists of human orexin 1 receptor (OX1R) | 330,000 compounds, 1.8% hits | inhibition, % at 6.6 µM | AID 485270, 2010 | Orexin/Hypocretin receptor type 1 (Homo sapiens), O43613 | OX1R-expressing cells, FRET antagonist read-out; in the data active = inhibition mostly above about 38%, no sharp cut-off; inactive = mostly below about 40%;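 also: 0% = agonist challenge alone and 100% = reference antagonist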
TAAR1 antagonist – human TAAR1 antagonists, primary screen, Fluo-8 calcium fluorescence, CHO RD-HGA16 cells; antagonist; inhibition, % at 3 µM; 360,000 compounds, 1.5% hits; AID 624466, 2012;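 active = inhibition above a per-plate cutoff, the mean inhibition of test compounds on that plate plus 3 SD, cut at about 49% in these data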;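 also: 0% = DMSO plus EC80 beta-PEA response and 100% = DMSO alone without agonist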
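Test system: hTAAR1-expressing CHO RD-HGA16 cells, Gα16-coupled; Probe or stimulus: EC80 β-phenethylamine stimulus; Compound dosing: single nominal final test compound concentration of 3 µM; Timing: 140 s kinetic read after compound, 140 s after agonist; Signal: Fluo-8 calcium-sensitive fluorescence; Measure: % inhibition of agonist calcium response; Controls: DMSO and EC80 PEA controls.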
TAAR1 agonist – human TAAR1 agonists, primary screen, Fluo-8 calcium fluorescence, CHO RD-HGA16 cells; Trace amine-associated receptor 1 (Homo sapiens), Q96RJ0; vehicle wells 0%, saturating PEA agonist 100%; activation, % at 3 µM; 360,000 compounds, 0.99% hits; AID 624467, 2012;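 active = activation above the mean activation of all test compounds in the run plus 3 SD, cut at about 38% in these data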
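Test system: RD-HGA16 (CHO) cells co-expressing Gα16 and hTAAR1 | Doses: Single dose, 3 µM | Schedule: 17-24 h seeding, 75 min 37 °C dye, 30 min RT | Evaluation: % activation from peak over basal fluorescence ratio, DMSO-to-PEA scaled | Technique: Kinetic Fluo-8 calcium fluorescence | Benchmarks: Low control DMSO, high control PEA (EC100)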
OX1R antag-2 – OX1R (HCRTR1) antagonists, primary screen, fluorescence, CHO/OX1R cells, Fluo-8 calcium, orexin A | Orexin/Hypocretin receptor type 1 (Homo sapiens), O43613 | Fluo-8 calcium fluorescence | inhibition, % at 5 µM | 330,000 compounds, 0.43% hits | AID 434989, 2010;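 active = inhibition above its plate's threshold, mean inhibition of all tested compounds on the plate plus 3 SD, cut at about 37% in these data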;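 also: 0% = orexin A challenge wells and 100% = SB-334867-A antagonist wells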
CHO parental Ca – ATP-evoked calcium signal inhibitors, parental CHO, primary screen, counter-screen for OX1R antagonist project, cell-based, fluorescence, Fluo-8 calcium dye; parental CHO-K1, ATP-induced calcium, Fluo-8 fluorescence; inhibition, % at 5.6 µM; 330,000 compounds, 0.63% hits; AID 463079, 2010;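 active = inhibition above that plate's mean sample inhibition plus 3 SD, cut at about 26% in these data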;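 also: 0% = ATP-challenged DMSO wells and 100% = DMSO wells without ATP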
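Assay system: parental CHO cells; Read-out basis: percent inhibition of ATP-evoked calcium rise, normalized to controls; Benchmarks: ATP and no-ATP DMSO wells; Compound dosing: single nominal dose of 5.6 µM per compound; Signal: Fluo-8 calcium dye fluorescence; Also added: ATP as calcium-mobilizing challenge; Repeats: singlicate.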
Numbers without * were called inactive; x = not tested or not shown. Only some compounds are listed: those with a hit (about 4.6% of all), similar ones and a draw of the others.

SMILES | GPR7 antag | OX1R antag-1 | TAAR1 antagonist | TAAR1 agonist | OX1R antag-2 | CHO parental Ca
CCCn1nnc(NC(=O)c2ccc([N+](=O)[O-])cc2Cl)n1 | 3.8 | 63.5* | 7.0 | 4.0 | -20.0 | -2.7
O=C(Nc1ccccc1)c1nc[nH]c1C(=O)NCCNC(=O)c1[nH]cnc1C(=O)Nc1ccccc1 | x | 65.3* | 56.2* | 26.7 | 39.4 | -2.5
COc1ccc2[nH]c3c(c2c1)CCN1C(=O)N([C@@H](C)C(=O)NCc2c(F)cccc2Cl)C(=O)[C@]31C | 8.5 | 23.9 | 1.6 | 1.6 | -10.2 | -10.5
CN(C)c1ccc(NC(=O)Nc2csc3ccccc23)cc1 | 0.0 | 56.8* | -14.4 | 7.5 | 28.6 | -15.0
CC(=O)N1C[C@@H](CO)[C@@H]2C[C@H]1c1ccccc1N2C | x | x | -5.5 | 1.4 | x | x
CCCCC1Cc2[nH]c(=S)[nH]c(=O)c2C(c2ccc(Cl)cc2)O1 (stereo unspecified) | x | x | -10.0 | 7.0 | x | x
COCCCNC(=O)c1ccc2c(=O)n(CC3CCCO3)c(=S)[nH]c2c1 (stereo unspecified) | 1.5 | 12.2 | -8.7 | 0.7 | -26.0 | -1.0
CCOC(=O)C1=C(C)N=C2SCCC(=O)N2C1c1ccc(C(=O)OC)cc1 (stereo unspecified) | 2.1 | 25.8 | 6.2 | 1.9 | -0.4 | 0.2
CCOC(=O)c1c(CSc2ccccc2)oc2ccc(O)cc12 | -6.7 | 24.0 | 10.5 | -1.3 | -1.4 | 25.6*
O=C(NCc1ccco1)Nc1cccc(-c2ccccc2)c1 | x | x | 2.7 | -1.4 | x | x
Cc1ccc(C(=O)NCCN2C3=NC[C@H](Cc4ccc(O)cc4)N3C[C@H]2Cc2ccc(O)cc2)cc1Br | x | 20.5 | -21.8 | 10.1 | -4.1 | -3.7
O=C(OC1CCOC1=O)c1cc(-c2ccc(Br)cc2)nc2ccccc12 (stereo unspecified) | -0.8 | 13.5 | 0.7 | 2.9 | -8.2 | -20.1
Cc1c(C(=O)Nc2ccc3nc(N4CCOCC4)sc3c2)oc2ccccc12 | x | 25.6 | 33.3 | 17.7 | -11.1 | -21.1
COc1ccc(-c2cc3ccccc3n2CC(O)CNC(CO)(CO)CO)cc1 (stereo unspecified) | 14.7* | -1.7 | -9.6 | 3.2 | -16.6 | -14.3
Cc1nn(C(C)C(=O)NC2CCC(C)CC2)c(=O)c2nn(-c3ccccc3)c(C)c12 (stereo unspecified) | -14.4 | 6.9 | -20.5 | -1.5 | -39.0 | -22.2
CC(C)c1c(C(=O)N/N=C/c2ccc3c(c2)OCO3)nnn1-c1nonc1N | 7.7 | 5.4 | -2.5 | 1.5 | -17.5 | -10.4
Cc1nn2c(-c3cccc(NC(=O)c4ccco4)c3)nnc2c2ccccc12 | -17.4 | 34.0 | 25.5 | 13.4 | -24.2 | -26.6
Cc1ccnc(Sc2ccc([N+](=O)[O-])cc2[N+](=O)[O-])n1 | -11.2 | 67.5* | 6.5 | 0.8 | -8.6 | -0.4
CC1=CC(=O)C=C(C)C1=NOC(=O)/C=C\c1ccccc1 | 5.4 | 9.9 | -0.1 | 0.3 | -0.9 | -1.8
O=C(NCc1cccnc1)/C(=C\c1ccc(-c2ccc(Br)cc2)o1)S(=O)(=O)c1ccccc1 | 22.9* | 20.9 | 11.5 | 9.6 | -19.2 | -17.8
Cc1cc(=O)[nH]c(SCC(=O)O)c1C#N | -13.1 | 1.3 | -5.1 | 7.9 | -2.9 | -3.3
CCCC(NCC(O)COc1ccc(-c2ccccc2)cc1)c1ccccc1 (stereo unspecified) | 19.5 | -1.0 | -6.2 | 40.3* | 38.0 | 53.4*
Cc1cc(C)cc(N(CC(=O)Nc2ccccc2)C2=NC3CS(=O)(=O)CC3S2)c1 (stereo unspecified) | -2.7 | 60.5* | -7.0 | 7.1 | 5.2 | -11.7
Cn1c(Sc2ccc(C(=O)O)cc2[N+](=O)[O-])nnc1-c1ccccc1 | -7.3 | 56.7* | -7.9 | 12.4 | -5.8 | -0.4
COc1ccc(CCNC(=O)COc2ccc(S(=O)(=O)N3CCOCC3)cc2)cc1OC | -10.1 | 48.8* | 16.6 | 0.6 | 14.7 | -6.8
